According to ChEMBL document CHEMBL1144538, “Synthesis and pharmacological evaluation of some 3-phenyl-2-substituted-3H-quinazolin-4-one as analgesic, anti-inflammatory agents” (2007):

Tests used:
Format in all cases: functional
Mus musculus [1] = assay: Analgesic activity in Wistar Albino mouse at 10 mg/kg, po after 1 hr by tail-flick technique
Summary of the method: (§1)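 Tail-flick in Wistar albino mice (25–35 g, either sex, randomly selected), compound given orally as suspension in 1% carboxymethyl cellulose; six animals per group. Reaction time read before dosing and after dosing, cut-off 10 s. Percent analgesic activity = (T2 − T1)/(10 − T1) × 100, T1/T2 being pre/post reaction times; mean of n = 6, one-way ANOVA versus control.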

Mus musculus [2] = assay: Analgesic activity in Wistar Albino mouse at 10 mg/kg, po after 30 mins by tail-flick technique; summary of the method: as §1
Rattus norvegicus [3] = assay: Anti-inflammatory activity against Carrageenan-induced paw oedema rat model at 10 mg/kg after 3 hrs
Summary of the method: (§2)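 Rat carrageenan paw oedema; compound dosed orally as suspension in 1% carboxymethyl cellulose, six rats per group. Paw volume by mercury displacement plethysmography immediately before and at the stated time after carrageenan injection. Percent oedema inhibition computed from pre/post paw volumes of treated versus vehicle-control rats; one-way ANOVA versus control.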

Mus musculus [4] = assay: Analgesic activity in Wistar Albino mouse at 10 mg/kg, po after 3 hrs by tail-flick technique; summary of the method: as §1
Rattus norvegicus [5] = assay: Anti-inflammatory activity against Carrageenan-induced paw oedema rat model at 10 mg/kg after 1 hr; summary of the method: as §2
Rattus norvegicus [6] = assay: Anti-inflammatory activity against Carrageenan-induced paw oedema rat model at 20 mg/kg after 3 hrs; summary of the method: as §2
Rattus norvegicus [7] = assay: Anti-inflammatory activity against Carrageenan-induced paw oedema rat model at 20 mg/kg after 2 hrs; summary of the method: as §2
Mus musculus [8] = assay: Analgesic activity in Wistar Albino mouse at 20 mg/kg, po after 3 hrs by tail-flick technique; summary of the method: as §1
Rattus norvegicus [9] = assay: Anti-inflammatory activity against Carrageenan-induced paw oedema rat model at 20 mg/kg after 1 hr; summary of the method: as §2
Rattus norvegicus [10] = assay: Anti-inflammatory activity against Carrageenan-induced paw oedema rat model at 10 mg/kg after 30 mins; summary of the method: as §2
Mus musculus [11] = assay: Analgesic activity in Wistar Albino mouse at 20 mg/kg, po after 30 mins by tail-flick technique; summary of the method: as §1
Rattus norvegicus [12] = assay: Anti-inflammatory activity against Carrageenan-induced paw oedema rat model at 10 mg/kg after 2 hrs; summary of the method: as §2
Mus musculus [13] = assay: Analgesic activity in Wistar Albino mouse at 20 mg/kg, po after 1 hr by tail-flick technique; summary of the method: as §1
Mus musculus [14] = assay: Analgesic activity in Wistar Albino mouse at 20 mg/kg, po after 2 hrs by tail-flick technique; summary of the method: as §1
Rattus norvegicus [15] = assay: Anti-inflammatory activity against Carrageenan-induced paw oedema rat model at 20 mg/kg after 30 min; summary of the method: as §2
Mus musculus [16] = assay: Analgesic activity in Wistar Albino mouse at 10 mg/kg, po after 2 hrs by tail-flick technique; summary of the method: as §1

| SMILES | Activity (Mus musculus [1]) [%] | Activity (Mus musculus [2]) [%] | Activity (Rattus norvegicus [3]) [%] | Activity (Mus musculus [4]) [%] | Activity (Rattus norvegicus [5]) [%] | Activity (Rattus norvegicus [6]) [%] | Activity (Rattus norvegicus [7]) [%] | Activity (Mus musculus [8]) [%] | Activity (Rattus norvegicus [9]) [%] | Activity (Rattus norvegicus [10]) [%] | Activity (Mus musculus [11]) [%] | Activity (Rattus norvegicus [12]) [%] | Activity (Mus musculus [13]) [%] | Activity (Mus musculus [14]) [%] | Activity (Rattus norvegicus [15]) [%] | Activity (Mus musculus [16]) [%] |
| --- | --- | --- | --- | --- | --- | --- | --- | --- | --- | --- | --- | --- | --- | --- | --- | --- |
| O=c1c2ccccc2nc(NN=C2CCCCC2)n1-c1ccccc1 | 40 | 33 | 27 | 25 | 33 | 35 | 42 | 37 | 42 | 29 | 50 | 36 | 51 | 53 | 39 | 46 |
| Cc1ccccc1/C=N\Nc1nc2ccccc2c(=O)n1-c1ccccc1 | 39 | 35 | 28 | 33 | 32 | 30 | 42 | 39 | 39 | 30 | 45 | 33 | 46 | 48 | 36 | 40 |
| O=c1c2ccccc2nc(N/N=C\c2ccc(Cl)cc2)n1-c1ccccc1 | 34 | 32 | 23 | 27 | 28 | 25 | 37 | 35 | 32 | 26 | 40 | 30 | 45 | 48 | 29 | 42 |
| CC/C(C)=N/Nc1nc2ccccc2c(=O)n1-c1ccccc1 | 43 | 41 | 26 | 31 | 36 | 36 | 47 | 42 | 45 | 32 | 55 | 37 | 59 | 61 | 38 | 50 |
| C/C(=N\Nc1nc2ccccc2c(=O)n1-c1ccccc1)c1ccccc1 | 43 | 38 | 29 | 29 | 35 | 33 | 46 | 36 | 42 | 31 | 50 | 38 | 53 | 57 | 38 | 43 |
| O=c1c2ccccc2nc(N/N=C\c2ccccc2)n1-c1ccccc1 | 38 | 35 | 29 | 29 | 32 | 26 | 43 | 31 | 40 | 28 | 46 | 35 | 50 | 53 | 36 | 41 |
| CCC/C(C)=N/Nc1nc2ccccc2c(=O)n1-c1ccccc1 | 48 | 43 | 33 | 33 | 41 | 41 | 60 | 45 | 58 | 35 | 56 | 42 | 62 | 62 | 46 | 50 |
| O=c1c2ccccc2nc(N/N=C\c2ccc([N+](=O)[O-])cc2)n1-c1ccccc1 | 39 | 34 | 20 | 27 | 28 | 32 | 36 | 33 | 35 | 25 | 38 | 30 | 45 | 47 | 35 | 39 |
| Cc1ccc(/C=N\Nc2nc3ccccc3c(=O)n2-c2ccccc2)cc1 | 40 | 37 | 25 | 33 | 33 | 36 | 43 | 40 | 38 | 28 | 43 | 34 | 47 | 50 | 38 | 40 |
| O=c1c2ccccc2nc(N/N=C\c2ccccc2Cl)n1-c1ccccc1 | 30 | 29 | 20 | 25 | 24 | 25 | 35 | 36 | 32 | 21 | 37 | 26 | 39 | 42 | 27 | 37 |
| O=c1c2ccccc2nc(N/N=C\c2ccccc2[N+](=O)[O-])n1-c1ccccc1 | 36 | 35 | 22 | 30 | 29 | 30 | 36 | 39 | 33 | 27 | 42 | 34 | 46 | 49 | 32 | 39 |
| O=c1c2ccccc2nc(NN=C(c2ccccc2)c2ccccc2)n1-c1ccccc1 | 36 | 33 | 26 | 29 | 33 | 35 | 42 | 36 | 39 | 27 | 39 | 35 | 41 | 46 | 36 | 41 |
| CCC(CC)=NNc1nc2ccccc2c(=O)n1-c1ccccc1 | 55 | 49 | 32 | 41 | 35 | 36 | 56 | 49 | 52 | 34 | 63 | 39 | 69 | 72 | 43 | 58 |
| COc1ccc(/C=N\Nc2nc3ccccc3c(=O)n2-c2ccccc2)cc1 | 42 | 38 | 24 | 30 | 30 | 30 | 37 | 29 | 37 | 28 | 42 | 32 | 49 | 50 | 33 | 43 |
| O=C1Nc2ccccc2/C1=N\Nc1nc2ccccc2c(=O)n1-c1ccccc1 | 37 | 36 | 23 | 30 | 30 | 30 | 39 | 35 | 36 | 27 | 47 | 31 | 51 | 55 | 32 | 40 |
| O=C(O)Cc1ccccc1Nc1c(Cl)cccc1Cl [DICLOFENAC] | 43 | 37 | 33 | 33 | 38 | 42 | 60 | 39 | 52 | 32 | 46 | 39 | 55 | 62 | 45 | 45 |
